# System: HEK-293T
# Assay: Multiplex assay against HEK293T;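 for Population Tubulin-Different-Phenotype (%): share of the cells with healthy nuclei that show this phenotype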
# Assay type: toxicity, cell-based
# Conditions: human
# Method in brief: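 Cells were classed with CellPathfinder machine-learning gating, first as Hoechst high-intensity objects or normal cells, then (normal cells) as healthy, pyknosed or fragmented nuclei, and finally (pyknosed cells) as mitotic or apoptotic. Staining of live cells at seeding used Hoechst33342, BioTracker Green Microtubule Cytoskeleton Dye, MitoTracker Red and Annexin V Alexa Fluor 680, with imaging on a CQ1 microscope at 37°C and 5% CO2 after compound addition. Tubulin, mitochondrial-mass and membrane-permeability phenotypes are per cents of healthy-nucleus cells.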
# [1] = 12 h, 1 µM, compound concentration 1 uM, replicate 1
# [2] = 12 h, 1 µM, compound concentration 1 uM, replicate 2
# [3] = 12 h, 10 µM, compound concentration 10 uM, replicate 1
# [4] = 12 h, 10 µM, compound concentration 10 uM, replicate 2
# [5] = 24 h, 1 µM, compound concentration 1 uM, replicate 1
# [6] = 24 h, 1 µM, compound concentration 1 uM, replicate 2
# [7] = 24 h, 10 µM, compound concentration 10 uM, replicate 1
# [8] = 24 h, 10 µM, compound concentration 10 uM, replicate 2
# [9] = 48 h, 1 µM, compound concentration 1 uM, replicate 1
# [10] = 48 h, 1 µM, compound concentration 1 uM, replicate 2
# [11] = 48 h, 10 µM, compound concentration 10 uM, replicate 1
# [12] = 48 h, 10 µM, compound concentration 10 uM, replicate 2
smiles,measurement,setting,value
O=C1N/C(=N/c2ccccc2F)S/C1=C\c1ccc(C(=O)O)cc1,Population Apoptotic (%),[1],31%
same,Population Fragmented Nuclei (%),[1],14%
same,Population Healthy Nuclei (%),[1],38%
same,Population Hoechst High Intensity Objects (%),[1],14%
same,Population Membrane Permeable-Phenotype (%),[1],0%
same,Population Mitochondria Different-Phenotype (%),[1],70%
same,Population Mitotic Cells (%),[1],68%
same,Population Normal (%),[1],85%
same,Population Pyknosed Nuclei (%),[1],46%
same,Population Tubulin-Different-Phenotype (%),[1],21%
same,Total Cell Count,[1],182
same,Population Apoptotic (%),[2],8%
same,Population Fragmented Nuclei (%),[2],6%
same,Population Healthy Nuclei (%),[2],42%
same,Population Hoechst High Intensity Objects (%),[2],4%
same,Population Membrane Permeable-Phenotype (%),[2],6%
same,Population Mitochondria Different-Phenotype (%),[2],6%
same,Population Mitotic Cells (%),[2],91%
same,Population Normal (%),[2],95%
same,Population Pyknosed Nuclei (%),[2],50%
same,Population Tubulin-Different-Phenotype (%),[2],6%
same,Total Cell Count,[2],145
same,Population Apoptotic (%),[3],36%
same,Population Fragmented Nuclei (%),[3],10%
same,Population Healthy Nuclei (%),[3],38%
same,Population Hoechst High Intensity Objects (%),[3],14%
same,Population Membrane Permeable-Phenotype (%),[3],4%
same,Population Mitochondria Different-Phenotype (%),[3],63%
same,Population Mitotic Cells (%),[3],63%
same,Population Normal (%),[3],85%
same,Population Pyknosed Nuclei (%),[3],50%
same,Population Tubulin-Different-Phenotype (%),[3],33%
same,Total Cell Count,[3],203
same,Population Apoptotic (%),[4],10%
same,Population Fragmented Nuclei (%),[4],4%
same,Population Healthy Nuclei (%),[4],51%
same,Population Hoechst High Intensity Objects (%),[4],3%
same,Population Membrane Permeable-Phenotype (%),[4],5%
same,Population Mitochondria Different-Phenotype (%),[4],18%
same,Population Mitotic Cells (%),[4],89%
same,Population Normal (%),[4],96%
same,Population Pyknosed Nuclei (%),[4],43%
same,Population Tubulin-Different-Phenotype (%),[4],16%
same,Total Cell Count,[4],212
same,Population Apoptotic (%),[5],43%
same,Population Fragmented Nuclei (%),[5],16%
same,Population Healthy Nuclei (%),[5],38%
same,Population Hoechst High Intensity Objects (%),[5],12%
same,Population Membrane Permeable-Phenotype (%),[5],3%
same,Population Mitochondria Different-Phenotype (%),[5],46%
same,Population Mitotic Cells (%),[5],56%
same,Population Normal (%),[5],87%
same,Population Pyknosed Nuclei (%),[5],45%
same,Population Tubulin-Different-Phenotype (%),[5],24%
same,Total Cell Count,[5],185
same,Population Apoptotic (%),[6],8%
same,Population Fragmented Nuclei (%),[6],6%
same,Population Healthy Nuclei (%),[6],56%
same,Population Hoechst High Intensity Objects (%),[6],5%
same,Population Membrane Permeable-Phenotype (%),[6],12%
same,Population Mitochondria Different-Phenotype (%),[6],13%
same,Population Mitotic Cells (%),[6],91%
same,Population Normal (%),[6],94%
same,Population Pyknosed Nuclei (%),[6],36%
same,Population Tubulin-Different-Phenotype (%),[6],21%
same,Total Cell Count,[6],168
same,Population Apoptotic (%),[7],51%
same,Population Fragmented Nuclei (%),[7],13%
same,Population Healthy Nuclei (%),[7],46%
same,Population Hoechst High Intensity Objects (%),[7],16%
same,Population Membrane Permeable-Phenotype (%),[7],5%
same,Population Mitochondria Different-Phenotype (%),[7],48%
same,Population Mitotic Cells (%),[7],48%
same,Population Normal (%),[7],83%
same,Population Pyknosed Nuclei (%),[7],39%
same,Population Tubulin-Different-Phenotype (%),[7],26%
same,Total Cell Count,[7],236
same,Population Apoptotic (%),[8],13%
same,Population Fragmented Nuclei (%),[8],5%
same,Population Healthy Nuclei (%),[8],69%
same,Population Hoechst High Intensity Objects (%),[8],4%
same,Population Membrane Permeable-Phenotype (%),[8],8%
same,Population Mitochondria Different-Phenotype (%),[8],17%
same,Population Mitotic Cells (%),[8],86%
same,Population Normal (%),[8],96%
same,Population Pyknosed Nuclei (%),[8],25%
same,Population Tubulin-Different-Phenotype (%),[8],24%
same,Total Cell Count,[8],275
same,Population Apoptotic (%),[9],44%
same,Population Fragmented Nuclei (%),[9],20%
same,Population Healthy Nuclei (%),[9],43%
same,Population Hoechst High Intensity Objects (%),[9],16%
same,Population Membrane Permeable-Phenotype (%),[9],2%
same,Population Mitochondria Different-Phenotype (%),[9],27%
same,Population Mitotic Cells (%),[9],55%
same,Population Normal (%),[9],83%
same,Population Pyknosed Nuclei (%),[9],36%
same,Population Tubulin-Different-Phenotype (%),[9],26%
same,Total Cell Count,[9],254
same,Population Apoptotic (%),[10],14%
same,Population Fragmented Nuclei (%),[10],6%
same,Population Healthy Nuclei (%),[10],80%
same,Population Hoechst High Intensity Objects (%),[10],5%
same,Population Membrane Permeable-Phenotype (%),[10],11%
same,Population Mitochondria Different-Phenotype (%),[10],6%
same,Population Mitotic Cells (%),[10],85%
same,Population Normal (%),[10],94%
same,Population Pyknosed Nuclei (%),[10],12%
same,Population Tubulin-Different-Phenotype (%),[10],24%
same,Total Cell Count,[10],299
same,Population Apoptotic (%),[11],29%
same,Population Fragmented Nuclei (%),[11],18%
same,Population Healthy Nuclei (%),[11],45%
same,Population Hoechst High Intensity Objects (%),[11],11%
same,Population Membrane Permeable-Phenotype (%),[11],2%
same,Population Mitochondria Different-Phenotype (%),[11],19%
same,Population Mitotic Cells (%),[11],70%
same,Population Normal (%),[11],88%
same,Population Pyknosed Nuclei (%),[11],35%
same,Population Tubulin-Different-Phenotype (%),[11],21%
same,Total Cell Count,[11],279
same,Population Apoptotic (%),[12],6%
same,Population Fragmented Nuclei (%),[12],6%
same,Population Healthy Nuclei (%),[12],83%
same,Population Hoechst High Intensity Objects (%),[12],2%
same,Population Membrane Permeable-Phenotype (%),[12],3%
same,Population Mitochondria Different-Phenotype (%),[12],5%
same,Population Mitotic Cells (%),[12],94%
same,Population Normal (%),[12],97%
same,Population Pyknosed Nuclei (%),[12],9%
same,Population Tubulin-Different-Phenotype (%),[12],14%
same,Total Cell Count,[12],534
CNc1cc(Oc2cc(C(=O)Nc3cc(N4CCN(C)CC4)cc(C(F)(F)F)c3)ccc2C)ncn1,Population Apoptotic (%),[1],79%
same,Population Fragmented Nuclei (%),[1],14%
same,Population Healthy Nuclei (%),[1],13%
same,Population Hoechst High Intensity Objects (%),[1],20%
same,Population Membrane Permeable-Phenotype (%),[1],0%
same,Population Mitochondria Different-Phenotype (%),[1],96%
same,Population Mitotic Cells (%),[1],20%
same,Population Normal (%),[1],79%
same,Population Pyknosed Nuclei (%),[1],72%
same,Population Tubulin-Different-Phenotype (%),[1],89%
same,Total Cell Count,[1],263
same,Population Apoptotic (%),[2],41%
same,Population Fragmented Nuclei (%),[2],8%
same,Population Healthy Nuclei (%),[2],21%
same,Population Hoechst High Intensity Objects (%),[2],6%
same,Population Membrane Permeable-Phenotype (%),[2],2%
same,Population Mitochondria Different-Phenotype (%),[2],69%
same,Population Mitotic Cells (%),[2],58%
same,Population Normal (%),[2],93%
same,Population Pyknosed Nuclei (%),[2],70%
same,Population Tubulin-Different-Phenotype (%),[2],76%
same,Total Cell Count,[2],213
same,Population Apoptotic (%),[3],86%
same,Population Fragmented Nuclei (%),[3],17%
same,Population Healthy Nuclei (%),[3],3%
same,Population Hoechst High Intensity Objects (%),[3],21%
same,Population Membrane Permeable-Phenotype (%),[3],0%
same,Population Mitochondria Different-Phenotype (%),[3],100%
same,Population Mitotic Cells (%),[3],13%
same,Population Normal (%),[3],78%
same,Population Pyknosed Nuclei (%),[3],80%
same,Population Tubulin-Different-Phenotype (%),[3],83%
same,Total Cell Count,[3],256
same,Population Apoptotic (%),[4],98%
same,Population Fragmented Nuclei (%),[4],5%
same,Population Healthy Nuclei (%),[4],4%
same,Population Hoechst High Intensity Objects (%),[4],14%
same,Population Mitotic Cells (%),[4],1%
same,Population Normal (%),[4],85%
same,Population Pyknosed Nuclei (%),[4],89%
same,Population Tubulin-Different-Phenotype (%),[4],60%
same,Total Cell Count,[4],127
same,Population Apoptotic (%),[5],73%
same,Population Fragmented Nuclei (%),[5],18%
same,Population Healthy Nuclei (%),[5],12%
same,Population Hoechst High Intensity Objects (%),[5],21%
same,Population Membrane Permeable-Phenotype (%),[5],0%
same,Population Mitochondria Different-Phenotype (%),[5],96%
same,Population Mitotic Cells (%),[5],26%
same,Population Normal (%),[5],78%
same,Population Pyknosed Nuclei (%),[5],69%
same,Population Tubulin-Different-Phenotype (%),[5],81%
same,Total Cell Count,[5],269
same,Population Apoptotic (%),[6],41%
same,Population Fragmented Nuclei (%),[6],12%
same,Population Healthy Nuclei (%),[6],36%
same,Population Hoechst High Intensity Objects (%),[6],5%
same,Population Membrane Permeable-Phenotype (%),[6],1%
same,Population Mitochondria Different-Phenotype (%),[6],63%
same,Population Mitotic Cells (%),[6],58%
same,Population Normal (%),[6],94%
same,Population Pyknosed Nuclei (%),[6],51%
same,Population Tubulin-Different-Phenotype (%),[6],70%
same,Total Cell Count,[6],284
same,Population Apoptotic (%),[7],88%
same,Population Fragmented Nuclei (%),[7],15%
same,Population Healthy Nuclei (%),[7],0%
same,Population Hoechst High Intensity Objects (%),[7],26%
same,Population Membrane Permeable-Phenotype (%),[7],0%
same,Population Mitochondria Different-Phenotype (%),[7],100%
same,Population Mitotic Cells (%),[7],11%
same,Population Normal (%),[7],73%
same,Population Pyknosed Nuclei (%),[7],84%
same,Population Tubulin-Different-Phenotype (%),[7],100%
same,Total Cell Count,[7],264
same,Population Apoptotic (%),[8],97%
same,Population Fragmented Nuclei (%),[8],6%
same,Population Healthy Nuclei (%),[8],3%
same,Population Hoechst High Intensity Objects (%),[8],18%
same,Population Mitotic Cells (%),[8],2%
same,Population Normal (%),[8],81%
same,Population Pyknosed Nuclei (%),[8],89%
same,Population Tubulin-Different-Phenotype (%),[8],75%
same,Total Cell Count,[8],126
same,Population Apoptotic (%),[9],68%
same,Population Fragmented Nuclei (%),[9],24%
same,Population Healthy Nuclei (%),[9],21%
same,Population Hoechst High Intensity Objects (%),[9],18%
same,Population Membrane Permeable-Phenotype (%),[9],1%
same,Population Mitochondria Different-Phenotype (%),[9],76%
same,Population Mitotic Cells (%),[9],31%
same,Population Normal (%),[9],81%
same,Population Pyknosed Nuclei (%),[9],54%
same,Population Tubulin-Different-Phenotype (%),[9],74%
same,Total Cell Count,[9],297
same,Population Apoptotic (%),[10],40%
same,Population Fragmented Nuclei (%),[10],14%
same,Population Healthy Nuclei (%),[10],65%
same,Population Hoechst High Intensity Objects (%),[10],4%
same,Population Membrane Permeable-Phenotype (%),[10],6%
same,Population Mitochondria Different-Phenotype (%),[10],25%
same,Population Mitotic Cells (%),[10],59%
same,Population Normal (%),[10],95%
same,Population Pyknosed Nuclei (%),[10],19%
same,Population Tubulin-Different-Phenotype (%),[10],51%
same,Total Cell Count,[10],421
same,Population Apoptotic (%),[11],91%
same,Population Fragmented Nuclei (%),[11],32%
same,Population Healthy Nuclei (%),[11],1%
same,Population Hoechst High Intensity Objects (%),[11],29%
same,Population Membrane Permeable-Phenotype (%),[11],0%
same,Population Mitochondria Different-Phenotype (%),[11],100%
same,Population Mitotic Cells (%),[11],8%
same,Population Normal (%),[11],70%
same,Population Pyknosed Nuclei (%),[11],66%
same,Population Tubulin-Different-Phenotype (%),[11],33%
same,Total Cell Count,[11],273
same,Population Apoptotic (%),[12],98%
same,Population Fragmented Nuclei (%),[12],7%
same,Population Healthy Nuclei (%),[12],5%
same,Population Hoechst High Intensity Objects (%),[12],26%
same,Population Membrane Permeable-Phenotype (%),[12],20%
same,Population Mitotic Cells (%),[12],1%
same,Population Normal (%),[12],73%
same,Population Pyknosed Nuclei (%),[12],87%
same,Population Tubulin-Different-Phenotype (%),[12],80%
same,Total Cell Count,[12],131

# — ChEMBL document CHEMBL4689842, “EUbOPEN Chemogenomics Library wave 1” (2021)
